The record followed here is the RNAGym collection of RNA variant scans (doi:10.1126/science.aae0568).

The chains are these.
B1: tRNA (parent)
chain: GUUCCGUUGGCGUAAUGGUAACGCGUCUCCCUCCUAAGGAGAAGACUGCGGGUUCGAGUCCCGUACGGAACG

Fewer inactive variants are shown than the library holds.

Variants of B1 are the subject of this data set. The data set can be described thus: yeast fitness relative to wild type (ratio to wild type); higher = fitter; tRNA-Arg(CCU), competitive growth, 37 C, YPD. In short, it runs like this: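 For this measurement, the tRNA-Arg(CCU) gene was varied by chemical synthesis at a 3% per-site mutation rate across 69 sites, and each variant was placed at the native genomic locus in Saccharomyces cerevisiae. The pooled strains went through a 24-hour competition in YPD at 37°C in six parallel replicates, with amplicons from start and end populations read by 100-nucleotide paired-end sequencing. Darwinian fitness relative to wild type followed from the change in each genotype's frequency. Genotypes needed ≥ 100 starting reads, and estimates < 0.5 were set to 0.5.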
As to G9A A42C C66U, the yeast fitness amounted to 0.543. With G10A G18C C33G C66G, the yeast fitness is ≤ 0.5. On to C11U C33U A36G G39A G44A, for which the yeast fitness is ≤ 0.5. On to U7A G25U U32A G41A C61U, for which the yeast fitness came out at 0.589. Next, A20C G39C C49U: ≤ 0.5; G6C C46G A57G C62U C66U: ≤ 0.5.

Consider C33G A65U, for which the yeast fitness was determined as 0.728.

Turning to G9C U13C C27A U54A C60U, the yeast fitness was ≤ 0.5. G10C U26A U59C C66U: the yeast fitness was ≤ 0.5. For the variant U2G C29G C49G, the yeast fitness is ≤ 0.5. Next, C4A A20C C27U G50A: 0.597; C24U A37G A43G: 0.516; C29G G38A U53A U64A: ≤ 0.5. Regarding C33U U47G C49U, the yeast fitness is 0.581. Regarding G9A G10A U28A G39A G48A C61G C66G, the yeast fitness is ≤ 0.5. Take C4G C5A C27A C61A: the yeast fitness is ≤ 0.5. With A15C U54G the figure was 0.537; with A20U C31G A40C, ≤ 0.5.

Regarding A21U C24G C49A U54G, the yeast fitness was determined as 0.56. Regarding C22A U32C A37C A65G, the yeast fitness was ≤ 0.5. As to G9C G17C C27G U35A C49A A69U, the yeast fitness worked out at 0.536. Consider G6A A21C U28A C62U, for which the yeast fitness was ≤ 0.5.

Consider C29A C30U A42U, for which the yeast fitness was ≤ 0.5. Next, C4U G25A A57U U59A: ≤ 0.5. C24A A36C G52C C66U: the yeast fitness amounted to 0.761. G10A G38A A57G: the yeast fitness is ≤ 0.5. For C5A G18C C46U, the yeast fitness was 0.557. On to A21U C31G A40U G50C C61A C66U, for which the yeast fitness is 0.513.

On to A15C U59A C61A, for which the yeast fitness stood at 0.698.

For the variant C27A U59C A69U, the yeast fitness amounted to 0.713. With A20G U64G G68A A70C the figure was ≤ 0.5. Next, U7G C30U A36G C55G: ≤ 0.5. For U8C G12C A70C, the yeast fitness is 0.686.

On to C4G A57C, for which the yeast fitness amounted to 0.57. C4U A21G C46A U54C: the yeast fitness amounted to 0.791. Consider A21G C27U C30G U32G C46G G48A C60A, for which the yeast fitness stood at 0.561.

On to G6C A42U, for which the yeast fitness is 0.739.

In the case of U8C G9A G12A C60U, the yeast fitness is ≤ 0.5. As to C11U C22G C27U C31G, the yeast fitness was ≤ 0.5. Turning to C4G U26A U47G U54C, the yeast fitness is ≤ 0.5. For U16G C60A, the yeast fitness stood at 0.606. For G6A A45G G67U, the yeast fitness stood at 0.687. As for G67U, the yeast fitness was determined as 0.918. For the variant U16A A37G G39A C49A G50A G68C, the yeast fitness worked out at 0.531. Regarding A15C A36U A42G U59C C60A, the yeast fitness is ≤ 0.5. Next, A14G U26C A37G C61U G68A: ≤ 0.5; G38A A40U G50C C60G A70G: 0.526; G25C C27A: 0.678. Next, A15U G25C C34A: 0.941; C24U C49U U59G G67U: ≤ 0.5.

For U13A G39A, the yeast fitness stood at 0.782.

For the variant G25A A45G G50C, the yeast fitness was determined as 0.516. Regarding G12C U13A G23A A37C C61U, the yeast fitness came to 0.586. With C5G U26A A36C C61U the figure was ≤ 0.5; with A15C A36U A65C, 0.54. Turning to C4A C5U C30U A45G, the yeast fitness is 0.516. With A15C A36U the figure was 0.633; with U2C U7G A40C G51A G67A, ≤ 0.5; with C4U C5G C11U C29U U32A C33U G67U A70G, ≤ 0.5. With C4A C22G G51C A65C the figure was 0.731; with C30U A69G, 0.947; with U7C G41A A42C G50C, 0.592.

For G9A C34U C46A C62U, the yeast fitness was 0.546. For the variant G51A A69C, the yeast fitness is 0.979. Take C11U A21C C27G G39C A57C G68U: the yeast fitness is ≤ 0.5. Turning to C55U G58A, the yeast fitness was 0.642.

With A43C G67C, the yeast fitness was 0.867.

With C5A U16A U35C A45G G50A, the yeast fitness was ≤ 0.5. Next, U13A A14C A21C G25A C61A: ≤ 0.5; C27G G58A: 0.698. As for C4G C31U, the yeast fitness amounted to 1.12.

Turning to A37G G58A, the yeast fitness worked out at 0.976. Turning to A45U C49G, the yeast fitness stood at 0.872.

In the case of A15C G25A A65C, the yeast fitness amounted to 0.711. Take U26G C27U G56A A65C: the yeast fitness was ≤ 0.5. In the case of C5A G48A C49G, the yeast fitness was 0.682.

Take U3C C27U G50A: the yeast fitness turned out to be 0.648. Consider A37U U64A, for which the yeast fitness came to 0.642. Turning to U26A U35G A37U A70G, the yeast fitness is ≤ 0.5. Next, C31G A36C C49G: ≤ 0.5; G10A U16A A65G: 0.542; A40G C49U: 0.883. As to G10C U19A A37C G50U, the yeast fitness turned out to be 0.526. In the case of C34A G67C, the yeast fitness was 0.782. With A14U, the yeast fitness stood at 0.667.

With G6C A37U C49U A69U, the yeast fitness was 0.585. Regarding G38C A40U U54C, the yeast fitness was ≤ 0.5. Consider A20G C31U A42U C46U C66G, for which the yeast fitness was determined as 0.714.

On to G38C A43G C62G, for which the yeast fitness was ≤ 0.5. G10C C29U C34U G38A G44C: the yeast fitness is ≤ 0.5. Consider C4U C11U C33U C62A, for which the yeast fitness was ≤ 0.5. As for G39A A42U, the yeast fitness was 0.767.

Regarding U2C A21C G38A, the yeast fitness is 0.594. In the case of C31G A40G C46A, the yeast fitness amounted to 0.618. As to A37U A40C G51A, the yeast fitness turned out to be 0.687. Regarding C31G A42C C55U G68A, the yeast fitness turned out to be 0.542. Next, C4U A15U C30A A40G C66U: 0.6; U26C C27U U54G G56A: 0.54; U3A C5A G6C A37C A45U G68C: ≤ 0.5. In the case of A14C A20G A42C G48C, the yeast fitness is ≤ 0.5. As to C5A G12A G18A, the yeast fitness is ≤ 0.5. With A45U C61A G67A, the yeast fitness is ≤ 0.5.

C4A C24U U47G: the yeast fitness was ≤ 0.5. Next, U26C C33G A36G A42C C49G G58C C62G: ≤ 0.5; C4G C22U C30U C33U A45C: ≤ 0.5; C5G U13C C22G G23U C29G A45C G68C A69G: 0.531. Next, A42U G56A G63C: ≤ 0.5; C11G C27G C66U: ≤ 0.5; G6A A14U C61U: ≤ 0.5. On to C5U U7C U26A, for which the yeast fitness is 0.677. Take C27A G41C A43C G48A C66U: the yeast fitness was found to be 0.546. Take A43C G56A: the yeast fitness worked out at 0.949.

With A14G A21U U47G C49G G56C, the yeast fitness is ≤ 0.5. For U13C A14G C24A U32G A37C U64A, the yeast fitness is 0.646.

Take G23U C24G C27U: the yeast fitness was ≤ 0.5. On to G12C C46A G68U, for which the yeast fitness is ≤ 0.5.

Regarding U2C C33U, the yeast fitness was 0.862.

As to G9C U16G C29G A40G, the yeast fitness is ≤ 0.5. With C27U G39A G68U the figure was 0.54. C22U C27G U28G U59C: the yeast fitness is ≤ 0.5. Next, A14G C62U: 0.937; C24G C30G C66U: ≤ 0.5. On to A14C U19G G44C C62G, for which the yeast fitness was ≤ 0.5. With A21U C31G C33G the figure was ≤ 0.5. As for C30G C34G, the yeast fitness was ≤ 0.5. Next, C22G C49G C66A: ≤ 0.5. Next, C4A C27G A42G U53A: ≤ 0.5. In the case of C4A A15C C66U, the yeast fitness is ≤ 0.5. Turning to U7C G38A G50A G58A U59A, the yeast fitness is 0.579. Turning to U2G C5U, the yeast fitness was found to be 0.877.

Consider A20U A36G G48C G67C, for which the yeast fitness was ≤ 0.5. Consider A14G C55A A57U G58C A69U, for which the yeast fitness is ≤ 0.5.

In the case of C49A A70C, the yeast fitness was 0.743. With C49A C55U the figure was 0.606; with A14U A42U C49U C61U C66U, ≤ 0.5; with U7G G39C A57G, ≤ 0.5. Next, C29A U35C C66U: ≤ 0.5. With C31U C55G C62U the figure was ≤ 0.5; with A14G G48A C62A, 0.65. With U16C G48A A70U, the yeast fitness is 0.798. As for C4U U8C A36G A40C G44C, the yeast fitness is ≤ 0.5. C30G A70U: the yeast fitness amounted to 0.58. Next, C22U C30G C61U A65C C66U: ≤ 0.5; C4U C27U U47C: 0.734. On to U13C A15C A20G C22U G25A C27G C30A A57C, for which the yeast fitness is 0.542.

For U2C C31G C55U G63A, the yeast fitness was ≤ 0.5. As to C11G U16A C29U, the yeast fitness was ≤ 0.5. Take C27U G41A: the yeast fitness was found to be 0.939. With C24G A36U A42U C49G U53A G58A C60A the figure was ≤ 0.5. With G6A G44A C46A G52A C66U the figure was 0.526. Regarding A14G C24G C66U, the yeast fitness was ≤ 0.5.

For the variant C4U C11G C29A U54A A57U, the yeast fitness was ≤ 0.5. On to U2C C5G, for which the yeast fitness is 0.738.

As to G9C C24U U26G A42U G52U, the yeast fitness was ≤ 0.5. Next, C30U C31U A42U G67A: 0.537; C5A A14U A21G G52A: 0.533. Next, U7G A14G U35G C46A G63C A65U: ≤ 0.5; C4A C46G C55G: ≤ 0.5; U16G U19A G23C C49U: ≤ 0.5. On to U13A U19A A42U G51C, for which the yeast fitness is ≤ 0.5. As to G17A A21C A42C, the yeast fitness was ≤ 0.5. In the case of C11U G12A C31U, the yeast fitness turned out to be 0.532. With C34G A37G G38A G50A the figure was ≤ 0.5; with G56A G68C, 0.838. Consider G10A C27U A40C U47A G48C, for which the yeast fitness amounted to 0.585.

On to A14G C31U G58C G68A, for which the yeast fitness is ≤ 0.5.

G9A C31A U47A: the yeast fitness is ≤ 0.5.
